A selection: hits, their analogues and other compounds. The true share with any hit is near 5.5%.
PostGolgi ctrl: yeast control strain growth, post-Golgi counter-screen; efflux-deficient yeast background strain, growth absorbance A615, 16 h; inhibition, % at 10 µM; hit rate 5% among 98,000
HePTP inhibitor: human HePTP phosphatase inhibition | recombinant HePTP phosphatase activity, OD absorbance | hit rate 0.64% among 110,000 | P35236 | AID 521 | inhibition, % at 20 µM; in the data active = inhibition above about 50%;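 also: plate controls were vehicle for no effect and reference inhibitor for full effect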
PLAP act: human PLAP activation; P05187; purified PLAP enzyme, luminescent substrate read-out; active compounds read high; activation fold at 20 µM; hit rate 1.2% among 96,000; in the data active = activation fold above about 2
Target sequence (P05187 whole entry, looked up): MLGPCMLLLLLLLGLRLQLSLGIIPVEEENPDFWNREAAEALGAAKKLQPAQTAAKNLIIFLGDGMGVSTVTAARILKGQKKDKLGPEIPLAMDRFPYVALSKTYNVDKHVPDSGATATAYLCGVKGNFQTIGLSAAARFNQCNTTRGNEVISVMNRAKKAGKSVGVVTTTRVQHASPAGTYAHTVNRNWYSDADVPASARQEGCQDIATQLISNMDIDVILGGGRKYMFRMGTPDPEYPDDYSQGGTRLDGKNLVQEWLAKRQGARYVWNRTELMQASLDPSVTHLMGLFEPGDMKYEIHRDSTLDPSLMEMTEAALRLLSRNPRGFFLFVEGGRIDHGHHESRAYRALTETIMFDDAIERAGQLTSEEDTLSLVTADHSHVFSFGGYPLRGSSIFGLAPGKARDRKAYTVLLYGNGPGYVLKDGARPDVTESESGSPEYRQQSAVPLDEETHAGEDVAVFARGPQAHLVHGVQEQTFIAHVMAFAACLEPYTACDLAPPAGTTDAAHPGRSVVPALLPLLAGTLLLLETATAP
tolC growth inh: growth inhibitors of E. coli BW25113 tolC mutant. OD615. growth inhibition, % at 10 µM (by protocol). hit rate 2.2% among 65,000. AID 573;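 active = growth inhibition at or above a cutoff equal to the mean over every tested compound plus 3 SD, cut at about 60% in these data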;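 also: growth measured after 20 h incubation at 37 °C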
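System: E. coli ΔtolC::kan strain BW25113; Buffer or medium: LB broth supplemented with 50 µg/mL kanamycin; Compound: 10 µM final, single dose; Incubation: bacterial growth with compound for 20 h at 37 °C; Signal: A615 absorbance measurement; Evaluation: growth inhibition in percent.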
Ecoli WT expand: blocks growth of wild type E. coli BW25113; OD600 absorbance; growth inhibition, % at 100 µM; hit rate 0.15% among 98,000; AID 710;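 active = growth inhibition above about 50% at one test dose, limit read from the data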;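 also: growth measured after 20 h incubation at 37 °C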
PostGolgi yeast: growth inhibition of a yeast mutant, post-Golgi transport screen | inhibition, % at 10 µM | hit rate 0.9% among 98,000 | post-Golgi transport phenotypic cell assay;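 also: yeast cells grown in 1536-well plates; yeast grown about 18 h at 30C before absorbance read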
* = called active by the depositor; nt = no result shown; ! = not active in a repeat. Rule as the data show it, unless noted: active = inhibition above about 30%; inactive = the rest.

SMILES	PostGolgi ctrl	HePTP inhibitor	PLAP act	tolC growth inh	Ecoli WT expand	PostGolgi yeast
O=C(CN1CCN(c2ccc(F)cc2)CC1)N1CCC(Cc2ccccc2)CC1	31.0*	-3.5	1.6	43.9	-5.0	2.4
Cc1cccc(OC(=O)c2cccc([N+](=O)[O-])c2)c1	nt	7.9	nt	nt	nt	nt
COC(=O)C1=C(C)N(CCc2ccc(OC)c(OC)c2)C(=O)C1	10.0	96.5*	1.4	nt	-2.0	-6.3
CCOC(=O)c1cnn(-c2nc(SC)nc3sc4c(c23)CCCC4)c1N	76.3*	nt	1.3	nt	-31.0	8.0
COc1ccc(-c2cc(C(=O)N3CCc4ccccc4C3)no2)cc1OC	20.1	-11.9	1.1	75.4*	-24.0	-2.9
CCOC(=O)C(CCOc1ccc(C)c(C)c1)C(=O)OCC	nt	2.6	nt	nt	nt	nt
CCc1ccc(N2C(=O)/C(=C/c3ccc(I)o3)C(=O)NC2=S)cc1	nt	104.8*	nt	nt	nt	nt
Cc1ccc(Cn2c(N3CCCCCC3)nc3c2c(=O)[nH]c(=O)n3C)cc1	43.4*	-1.2	1	15.7	3.0	5.9
O=C(NNC(=S)NC(=O)c1cccnc1)c1ccc(Cl)cc1	-1.6	nt	1.9	nt	74.0*	2.8
Fc1ccccc1NCn1cnc2ccccc21	nt	6.6	nt	nt	nt	nt
COC(=O)CN(c1ccccc1C)S(=O)(=O)c1ccc(C)cc1	nt	-2.5	nt	nt	nt	nt
O=C(CN1CCNCC1)Nc1ccc(Oc2ccccc2)cc1	39.2*	nt	0.9	nt	10.0	4.7
CCOc1ccccc1NC1=C(Cl)C(=O)N(Cc2ccccc2)C1=O	32.5*	nt	0.4	nt	-7.0	11.5
O=C(c1ccc(Br)cc1)N(Cc1ccccc1)c1cccc([N+](=O)[O-])c1	nt	3.1	nt	nt	nt	nt
CC(C)CNC(=S)NC(=O)c1ccc([N+](=O)[O-])cc1	31.9*	nt	0.9	nt	14.0	-1.4
COCCNC(=O)CSc1nc2cc(OC)c(OC)cc2c(=O)n1Cc1ccc(OC)cc1	46.1*	1.0	1.1	-14.8	-3.0	4.9
COc1ccc(/C=C2\SC(=S)N(CC(=O)Nc3ncc(Cc4ccc(C)cc4)s3)C2=O)cc1OC	nt	3.7	nt	nt	nt	nt
Cc1ccc(N2C(=O)CC(Sc3nc4ccccc4o3)C2=O)cc1Cl (stereo unspecified)	38.5*	nt	0.9	nt	3.0	-3.1
N/C(=N\OC(=O)c1cccc(F)c1)c1ccccc1	5.6	1.5	0.9	nt	5.0	-2.1
CCCCNC(=S)NC(=O)c1ccc([N+](=O)[O-])cc1	12.0	nt	1	nt	25.0	11.8
Cc1ccc(-c2noc(CCC(=O)N3CCCc4ccccc43)n2)cc1	24.1	3.7	1.6	91.6*	3.0	-5.0
O=C(NC(c1ccccc1)c1ccccc1)c1ccccc1C(F)(F)F	nt	-7.2	nt	nt	nt	nt
CN(CC(=O)NC(=O)NCc1ccco1)Cc1nc2ccccc2c(=O)[nH]1	21.0	41.1	2.3*	2.6	6.0	-9.4
CCOc1cccc(C(=O)Nc2ccc(-c3nc4cc(Cl)ccc4o3)cc2)c1	nt	5.2	nt	nt	nt	nt
COc1ccc2nc(SCC(=O)Nc3ccccc3C#N)[nH]c2c1	18.6	0.6	2.1*	10.7	10.0	-3.6
SMILES	PostGolgi ctrl	HePTP inhibitor	PLAP act	tolC growth inh	Ecoli WT expand	PostGolgi yeast
[O-]/[N+](=C\c1ccncc1)c1ccccc1	10.3	2.0	1.1	-9.9	-3.0	6.1
Cc1ccc(OCC(=O)Nc2ccc(-c3nc4ncccc4o3)cc2)c(C)c1	6.5	104.0*!	1.4	6.7	4.0	23.9
CC(C)=NNc1nnc2c(n1)[nH]c1ccccc12	nt	-7.9	nt	nt	nt	nt
CCOC(=O)c1c(NC(=O)c2nn(CC)cc2Br)c(C#N)nn1-c1ccccc1	22.8	3.9	1.2	9.9	-11.0	-3.1
CCOC(=O)c1nc(N2CCN(C(=O)OCC)CC2)c2c3c(sc2n1)CCCC3	37.3*	1.1	1.4	43.7	4.0	6.5
Cc1cccc(NC(=O)CSc2nnc(-c3ccc(S(=O)(=O)N4CCCC4)cc3)o2)c1	2.4	1.4	2.1*	-5.9	3.0	-6.3
Cc1ccc(NC(=O)CSc2nnc(-c3ccc(S(=O)(=O)N4CCCC4)cc3)o2)cc1C	-2.3	-5.0	1.1	0.3	0.0	-5.8
Cc1cc(C)n(-c2nc3c(c(=O)[nH]c(=O)n3C)n2Cc2ccccc2)n1	11.7	0.9	1	0.7	5.0	-3.8
COc1cc(/C=C2/SC(=S)N(CC(=O)Nc3ccc(F)c(Cl)c3)C2=O)cc(OC)c1OC	nt	5.0	nt	nt	nt	nt
CCOC(=O)c1cnc(-n2nc(C)cc2C)nc1Nc1ccccc1OC	1.3	nt	0.8	nt	-8.0	4.6
Cc1cc(C(F)F)n2nc(C(=O)Nc3sc4c(c3C#N)CCC(C)C4)nc2n1 (stereo unspecified)	33.4*	nt	1	nt	-10.0	30.4*
CC(=NCc1ccco1)c1c(C)[nH]n(-c2nc3ccccc3s2)c1=O	4.3	3.1	0.9	-14.7	0.0	6.2
COc1ccc(CN2CCN(c3ncccn3)CC2)c(OC)c1	41.8*	4.2	0.9	-3.3	0.0	-3.9
